# MEKK2 mut-MEK5: signal of MEK5 binding to mutant human MEKK2 PB1 domain | bead flow cytometry, Alexa488-MEK5 binding to MEKK2 mutant | percent response, % at 10 µM | 0.35% of 290,000 active | AID 1530; in the data active means percent response above about 24%, passing the limit was not always enough
# MEKK3 PB1 HTS: raises or lowers MEK5 binding to the human MEKK3 PB1 domain. Q99759. bead-based flow cytometry, Alexa488-MEK5 binding to MEKK3; actives lie on both sides; 0 = blocked by unlabeled MEK5, 100 = vehicle. binding response (% of control), % at 10 µM. 1.4% of 290,000 active;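 active means binding response more than 3 SD above or below the average of its plate-row segment, actives on both sides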;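 further: Alexa488 bead fluorescence after subtracting the streptavidin-only scavenger bead signal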
# WT yeast gro inh: growth inhibition of WT yeast, mitochondrial fusion screen; mitochondrial fusion phenotypic screen, WT strain; inhibition, % at 10 µM; 2.1% of 190,000 active; AID 1362; in the data active means inhibition above about 58%; tested in S. cerevisiae
# MEKK2wt PB1 HTS: raises or lowers MEK5 binding to wildtype human MEKK2 PB1 domain. bead flow cytometry, Alexa488-MEK5 binding to MEKK2 WT; actives lie on both sides. 1.1% of 290,000 active. binding response (% of control), % at 10 µM; in the data active means binding response below about 67% or above about 130%
# ABCB1 inh: blocks JC-1 efflux by human ABCB1 transporter; P08183; CCRF-Adr cells, flow cytometry; inhibition, % at 6.6 µM; 0.067% of 190,000 active; AID 1326; in the data active means inhibition above about 40%;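 further: 0% = vehicle and 100% = reference inhibitor; higher value means more JC-1 retained so stronger ABCB1 efflux block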
# Target sequence (P08183 whole entry, looked up): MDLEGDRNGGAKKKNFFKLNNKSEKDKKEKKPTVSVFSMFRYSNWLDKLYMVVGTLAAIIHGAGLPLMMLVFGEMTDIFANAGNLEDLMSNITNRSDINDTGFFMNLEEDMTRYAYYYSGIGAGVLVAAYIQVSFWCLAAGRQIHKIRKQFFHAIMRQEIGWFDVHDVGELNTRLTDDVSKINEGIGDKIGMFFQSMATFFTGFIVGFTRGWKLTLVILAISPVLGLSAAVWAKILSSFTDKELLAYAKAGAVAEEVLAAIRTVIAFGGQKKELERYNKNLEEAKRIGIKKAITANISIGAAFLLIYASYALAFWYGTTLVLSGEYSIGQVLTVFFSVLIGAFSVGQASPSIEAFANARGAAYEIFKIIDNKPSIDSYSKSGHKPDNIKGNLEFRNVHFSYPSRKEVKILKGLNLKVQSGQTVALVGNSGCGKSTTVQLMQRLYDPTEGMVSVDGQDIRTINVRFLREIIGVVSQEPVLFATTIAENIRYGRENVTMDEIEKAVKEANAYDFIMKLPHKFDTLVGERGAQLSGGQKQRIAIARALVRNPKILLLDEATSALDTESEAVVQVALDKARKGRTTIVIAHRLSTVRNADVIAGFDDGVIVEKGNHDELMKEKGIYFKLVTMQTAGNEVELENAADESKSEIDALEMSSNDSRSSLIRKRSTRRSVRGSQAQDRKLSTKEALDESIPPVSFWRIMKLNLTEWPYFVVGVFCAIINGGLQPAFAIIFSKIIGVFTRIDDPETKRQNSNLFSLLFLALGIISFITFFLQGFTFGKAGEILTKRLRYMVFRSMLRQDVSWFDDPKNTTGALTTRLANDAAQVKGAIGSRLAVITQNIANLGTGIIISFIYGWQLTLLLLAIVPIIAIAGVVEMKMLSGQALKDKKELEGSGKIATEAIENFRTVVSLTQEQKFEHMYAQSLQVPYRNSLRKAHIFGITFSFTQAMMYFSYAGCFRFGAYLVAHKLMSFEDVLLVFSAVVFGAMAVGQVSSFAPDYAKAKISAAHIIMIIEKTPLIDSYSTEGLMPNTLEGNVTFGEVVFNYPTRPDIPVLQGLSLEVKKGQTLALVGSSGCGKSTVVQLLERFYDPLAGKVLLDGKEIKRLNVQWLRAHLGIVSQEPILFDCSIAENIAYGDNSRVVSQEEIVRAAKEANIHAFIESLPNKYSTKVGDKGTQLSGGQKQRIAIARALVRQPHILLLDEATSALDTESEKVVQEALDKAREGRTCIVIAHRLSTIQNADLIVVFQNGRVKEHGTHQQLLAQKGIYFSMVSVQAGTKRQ
# ABCG2 inh: human ABCG2 inhibition, ABCB1 as counter-screen; Q9UNQ0; 0.1% of 190,000 active; inhibition, % at 6.6 µM; IgMXP3 cells, JC-1 efflux, flow cytometry;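 active means inhibition above 80%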;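 further: 0% = DMSO and 100% = nicardipine control wells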
#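 Test system: IgMXP3 (ABCG2) plus far-red-tagged CCRF-Adr (ABCB1) cells / Amount: 3 million cells/mL in well / Reagent: JC-1 transporter substrate / Timing: 10 min compound exposure, 25 °C / Signal: flow cytometry, 530 nm JC-1 signal / Read-out: percent efflux inhibition, scaled nicardipine 100% to DMSO 0% / Benchmarks: nicardipine as high control, DMSO as low control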
# * = called active by the depositor; . = not tested or not shown; [ ] = dose if it differs, or a comment. Shown are actives, neighbours in structure and some others; about 3.5% of the full set was active somewhere.
SMILES,MEKK2 mut-MEK5,MEKK3 PB1 HTS,WT yeast gro inh,MEKK2wt PB1 HTS,ABCB1 inh,ABCG2 inh
O=C(CNC(=O)C(c1ccccc1)c1ccccc1)N/N=C/c1cccnc1,-5.0,96.0,.,98.0,.,.
Cc1c(C(=O)N2CCC(C)CC2)sc2ncnc(N(C)c3ccccc3)c12,2.0,103.0,87.9*,97.0,0.6,4.6
Cc1csc2ncnc(NC3CCN(Cc4ccccc4)CC3)c12,0.0,101.0,.,107.0,.,.
COc1cc(/C=C/c2cc[n+](C)cc2)ccc1OCC(=O)Nc1ccc(Cl)c(Cl)c1,75.0*,111.0,.,237.0*,.,.
COc1ccc(/C=N/NC(=S)SC)cc1OC,-2.0,99.0,60.8*,93.0,-0.8,-2.1
CC1=CC(C)(C)n2c(O)c(N=NC(N)=S)c3c(C)ccc1c32,14.0,101.0,6.3,107.0,0.2,1.9
Cc1ccc(-c2csc3nc4c5ccccc5c(NCCCN(C)C)nn4c(=O)c23)cc1,65.0*,107.0,32.8,195.0*,-1.3,-2.8
COc1cc(C2NC(=O)CCC2[N+](=O)[O-])c(OC)cc1Br (configuration not stated),1.0,104.0,.,105.0,.,.
O=C(O)c1ccccc1O,3.0,83.0,-8.7,100.0,1.4,0.0
CCC(=O)NCCn1c(C)cc2ccccc21,4.0,99.0,10.4,107.0,0.1,-0.1
O=C(NCC(=O)N(CC1CCCO1)C(C(=O)NC1CCCCC1)c1ccccc1)c1cccs1 (configuration not stated),-1.0,98.0,-2.9,99.0,0.6,3.3
COC(=O)c1c(NC(NC(=O)C(C)(C)C)C(Cl)(Cl)Cl)sc2c1CCC2 (configuration not stated),10.0,106.0,71.4*,106.0,2.5,4.8
CS(=O)(=O)Nc1ccc(C2=NN(S(C)(=O)=O)C(c3ccccc3)C2)cc1 (configuration not stated),0.0,97.0,-1.9,85.0,0.1,-0.1
CC(=O)N(Cc1cc2c(C)cc(C)cc2[nH]c1=O)C1CCCCC1,.,.,98.5*,.,0.7,0.9
CCS(=O)(=O)Nc1ccc(C2=NN(S(=O)(=O)CC)C(c3cccs3)C2)cc1 (configuration not stated),-32.0,7.0*[inhibitor],.,.,.,.
Cc1cc2oc(=O)cc(CN3CCN(C/C=C/c4ccccc4)CC3)c2cc1O,10.0,104.0,9.3,136.0,1.0,2.6
CS(=O)(=O)Nc1cccc(C2=NN(S(C)(=O)=O)C(c3ccc4c(c3)OCO4)C2)c1 (configuration not stated),29.0,111.0,2.7,26.0*,-0.1,-0.8
CN1C(=O)CSc2ccc(NC(=O)N3CCC(N4CCCCC4)CC3)cc21,15.0,102.0,-8.9,-1.0*,0.2,1.2
CC(=O)N1CCC(O)(c2cccc(C(F)(F)F)c2)CC1,-15.0,72.0,96.2*,82.0,0.5,1.1
COc1ccc(Nc2nc(C(=O)N3CCc4ccccc4C3)cs2)cc1,-10.0,106.0,75.3*,96.0,0.6,13.6
COc1cccc(NC(=O)N2CCCC2C(=O)NCc2ccc(Cl)cc2)c1 (configuration not stated),12.0,111.0,.,113.0,.,.
O=S(=O)(c1cccc(-c2nnc3n2CCCCC3)c1)N1CCCC1,-2.0,93.0,6.9,92.0,0.1,0.4
CC(C)CNC(=O)c1ccc2c(c1)C(=O)N(Cc1ccco1)C2=O,-1.0,104.0,.,103.0,.,.
CCN(CC)CCCn1c(C)cc2c(c1=O)C(c1cc(OC)c(OC)cc1OC)C(C#N)=C(N)O2 (configuration not stated),6.0,105.0,5.1,108.0,-0.1,-0.2
Clc1ccc(Cn2c(/C=C/c3ccco3)nc3ccccc32)cc1,-3.0,96.0,76.1*,97.0,0.8,2.8
SMILES,MEKK2 mut-MEK5,MEKK3 PB1 HTS,WT yeast gro inh,MEKK2wt PB1 HTS,ABCB1 inh,ABCG2 inh
Cc1nc(NC(=O)c2ccccc2)sc1Cc1ccc2c(c1)OCO2,5.0,102.0,40.9,111.0,5.9,3.3
Cc1ccc(-c2nnc(SCc3ccccc3F)o2)cc1,-6.0,88.0,59.9*,92.0,-0.7,5.9
CN(C)/C=C\C(=C/C(=O)C(F)(F)F)Nc1ccccc1Oc1ccccc1,5.0,101.0,-11.3,104.0,2.0,12.7
N=c1c(C(=O)NCc2ccco2)cc2c(=O)n3ccccc3nc2n1Cc1ccc(Cl)cc1,-5.0,97.0,73.8*,103.0,1.6,5.7
N#CC(c1cccc(Cl)c1)c1ccc2c(C(F)(F)F)cc(C(F)(F)F)nc2n1 (configuration not stated),5.0,103.0,81.2*,102.0,0.7,13.2
N#C/C(=C\c1sc(N2CCOCC2)nc1-c1ccccc1)C(=O)Nc1cccc2ccccc12,5.0,135.0*,7.1,92.0,23.2,16.2
COc1ccc(CNC(=S)N/N=C(\C)c2ccc(OC)cc2)cc1,-4.0,94.0,.,96.0,.,.
CC1(C)Cc2c(sc(NC(=O)C(=O)N3CCN(CCO)CC3)c2C(N)=O)CO1,1.0,99.0,.,101.0,.,.
N#CC1=C(N)NC(SCC(=O)c2ccc(Br)cc2)=C(C#N)C12CCCCC2,-2.0,94.0,78.2*,95.0,0.4,0.2
OC(COCc1ccc(Cl)cc1)CN1CCN(CC(O)COCc2ccc(Cl)cc2)CC1 (configuration not stated),6.0,106.0,58.0*,128.0,1.4,0.3
Cc1cccc(-[n+]2c(C)cc(C)c3c(=O)[nH]c(=O)[nH]c32)c1,19.0,100.0,0.7,96.0,0.0,11.3
CCOc1ccc(N2C(=O)CC(Sc3nnnn3-c3ccccc3)C2=O)cc1 (configuration not stated),-9.0,98.0,58.9*,87.0,0.2,1.8
CN=C1SC(CC(=O)Nc2ccccc2F)C(=O)N1C (configuration not stated),11.0,106.0,0.1,104.0,-0.3,-0.4
NC(=O)Cc1cn(-c2ncc(C(F)(F)F)cc2Cl)c2ccccc12,13.0,106.0,0.1,105.0,0.9,3.1
O=C(N/N=C/c1ccc(O)cc1)c1ccncc1,2.0,98.0,.,101.0,.,.
CCCCCCCc1ccc(-c2ccc(O)cc2)nc1,-9.0,98.0,73.5*,92.0,0.9,2.5
COC(=O)c1ccccc1Sc1ncnc2onc(C)c12,-2.0,107.0,26.6,101.0,0.2,2.5
Cc1cccc(N2CC(C(=O)O)CC2=O)c1C (configuration not stated),16.0,99.0,.,95.0,.,.
O=C(N/N=C/C(Br)=C/c1ccccc1)NC1CCCCC1,-2.0,101.0,89.8*,102.0,-0.4,11.5
O=C(Nc1ccccn1)c1ccc([N+](=O)[O-])cc1Cl,14.0,103.0,-3.5,113.0,0.3,1.9
Oc1ccc(Br)cc1-c1nc2cnccn2c1NC1CCCC1,0.0,102.0,38.3,99.0,0.4,21.5
Cc1cccc(N2CCN(C(=O)COc3ccc4c(c3)CCC4)CC2)c1C,11.0,106.0,73.1*,93.0,0.1,0.0
O=C(Nc1ccc(N2CCCCC2)cc1)c1cccnc1Cl,5.0,108.0,14.6,111.0,0.1,0.8
CCN1CCN(CCCNC(=O)c2ccc(/C=C3/Oc4ccccc4N(Cc4cccc(C)c4)C3=O)cc2)CC1,34.0*,105.0,.,169.0*,.,.
CCOc1ccccc1NC(=O)C(OC(=O)c1ccc(O)cc1)c1ccccc1 (configuration not stated),-1.0,94.0,77.4*,96.0,1.3,22.6
CCc1cccc(C)c1NC(=S)NCc1ccccc1,1.0,105.0,23.2,104.0,0.8,10.3
